CHO parental Ca = ATP-evoked calcium signal inhibitors, parental CHO, primary screen, counter-screen for OX1R antagonist project, cell-based, fluorescence, Fluo-8 calcium dye. parental CHO-K1, ATP-induced calcium, Fluo-8 fluorescence. inhibition, % at 5.6 µM. actives 0.63% (n = 330,000);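 active = inhibition above that plate's mean sample inhibition plus 3 SD, cut at about 26% in these data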;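 also: 0% = ATP-challenged DMSO wells and 100% = DMSO wells without ATP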
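Material: parental CHO cells / Compound: single nominal dose of 5.6 µM per compound / Signal: Fluo-8 fluorescence / Replicates: singlicate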
OX1R antag-1 = OX1R (HCRTR1) antagonists, primary screen, fluorescence, CHO/OX1R cells, Fluo-8 calcium, orexin A; Fluo-8 calcium fluorescence; actives 0.43% (n = 330,000); inhibition, % at 5 µM;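 active = inhibition above its plate's threshold, mean inhibition of all tested compounds on the plate plus 3 SD, cut at about 37% in these data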;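 also: 0% = orexin A challenge wells and 100% = SB-334867-A antagonist wells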
Target sequence (O43613 whole entry, looked up): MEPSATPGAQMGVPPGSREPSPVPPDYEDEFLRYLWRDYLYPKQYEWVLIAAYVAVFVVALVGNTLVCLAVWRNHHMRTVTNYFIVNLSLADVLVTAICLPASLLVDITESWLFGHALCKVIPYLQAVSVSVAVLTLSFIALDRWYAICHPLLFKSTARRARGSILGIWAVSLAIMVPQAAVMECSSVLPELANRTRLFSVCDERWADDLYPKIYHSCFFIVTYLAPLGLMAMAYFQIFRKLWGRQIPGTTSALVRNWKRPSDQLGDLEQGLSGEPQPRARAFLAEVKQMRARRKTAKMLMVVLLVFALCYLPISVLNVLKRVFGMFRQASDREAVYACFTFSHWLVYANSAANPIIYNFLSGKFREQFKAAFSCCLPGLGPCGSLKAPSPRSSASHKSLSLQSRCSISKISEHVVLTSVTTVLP
TAAR1 antagonist = human TAAR1 antagonists, primary screen, Fluo-8 calcium fluorescence, CHO RD-HGA16 cells | actives 1.5% (n = 360,000) | inhibition, % at 3 µM | Trace amine-associated receptor 1 (Homo sapiens), Q96RJ0 | antagonist;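 active = inhibition above a per-plate cutoff, the mean inhibition of test compounds on that plate plus 3 SD, cut at about 49% in these data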;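 also: 0% = DMSO plus EC80 beta-PEA response and 100% = DMSO alone without agonist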
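Material: CHO RD-HGA16 cells bearing hTAAR1; compound dosing: one-point dosing, 3 µM nominal final; schedule: dye loading 75 min at 37 °C, then 30 min room temperature; measured by: calcium fluorescence with Fluo-8; control set: vehicle and agonist controls; replication: n of 1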
TAAR1 ag = human TAAR1 agonists, primary screen, Fluo-8 calcium fluorescence, CHO RD-HGA16 cells. Trace amine-associated receptor 1 (Homo sapiens), Q96RJ0. vehicle wells 0%, saturating PEA agonist 100%. activation, % at 3 µM. actives 0.99% (n = 360,000);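 active = activation above the mean activation of all test compounds in the run plus 3 SD, cut at about 38% in these data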
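Test system: RD-HGA16 (CHO) cells co-expressing Gα16 and hTAAR1; dosing: one-point dosing at 3 µM (nominal); timing: 17-24 h seeding, 75 min 37 °C dye, 30 min RT; signal: kinetic Fluo-8 calcium fluorescence; read-out basis: % activation relative to PEA EC100 response; controls: DMSO and PEA EC100; replicates: n 1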
OX1R antag-2 = antagonists of human orexin 1 receptor (OX1R). actives 1.8% (n = 330,000). inhibition, % at 6.6 µM. OX1R-expressing cells, FRET antagonist read-out. Orexin/Hypocretin receptor type 1 (Homo sapiens), O43613; in the data active = inhibition mostly above about 38%, no sharp cut-off; inactive = mostly below about 40%;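 also: 0% = agonist challenge alone and 100% = reference antagonist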
Active calls of the source: *; / = no result given. Rows were chosen to be rich in hits. Some 3.9% of all compounds tested hit in one or more screens of this group.

SMILES	CHO parental Ca	OX1R antag-1	TAAR1 antagonist	TAAR1 ag	OX1R antag-2
CC(C)CN(C(=O)COC(=O)c1ccccc1NCc1ccco1)c1c(N)n(Cc2ccccc2)c(=O)[nH]c1=O	-19	13	-1	1	75*
COCCCNc1ccn2nc(-c3ccc(OCc4ccccc4)cc3)cc2n1	/	/	56*	11	/
Cc1cc(C)c(CN2CCN(C(=O)Cn3cnc(C(=O)Nc4ccc(C)c(C)c4)n3)CC2)c(C)c1	55*	59*	56*	27	-1
N=c1c2c(ncn1Cc1ccco1)Oc1cc(O)ccc1C2c1ccccc1 (stereo not given)	3	-4	-14	0	13
COc1ccc(NCc2nc3ccccc3n2CCOc2ccccc2)cc1	-7	4	41	7	0
COc1cccc(/C=N/NC(=O)c2cc3c(OC)cccc3[nH]2)c1OC	-18	-5	55*	9	67*
N#CCCn1cc(/C=N/O)c(-c2ccccc2)n1	0	-2	-2	7	4
COc1ccc(-c2ccc3c(=O)cc(-c4ccsc4)oc3c2)cn1	-16	14	12	4	63*
O=C(Nc1ccccc1Cl)c1cc(C2CCCCN2C(=O)c2cccs2)on1 (stereo not given)	/	/	-24	4	/
CC(C)(C)C(=O)c1c(N)[nH]c(C(=O)c2ccccc2)c1-c1ccc([N+](=O)[O-])cc1	/	/	4	0	/
OC1COCOC1C(O)C1OCOCC1O (stereo not given)	/	/	-8	3	/
CCOC(=O)[C@]12CCCC=C1N(Cc1ccco1)C(=O)[C@H](CC(=O)NCCc1ccccc1OC)C2	/	/	-15	35	/
COc1cccc(NC(=O)CN(C)C(=O)c2ccccc2Sc2ccccc2C#N)c1	-14	24	17	7	39*
Cc1cccc(N(C)C(=O)CCS(=O)(=O)c2cccc3nonc23)c1	-16	-16	-8	7	52*
CCOC(=O)c1cc2c(=O)n3ccccc3nc2n(C(C)C)c1=NC(=O)c1ccncc1	-13	-14	8	13	43
CC1(Oc2ccc(-n3ccnc3)cc2)CCN(Cc2cccn2-c2nccs2)C1 (stereo not given)	/	/	-6	0	/
C(=N\Nc1nc2ccccc2s1)/c1ccccn1	6	-3	2	6	60*
CC(C)(C)c1ccc(S(=O)(=O)NCC2CCCO2)cc1 (stereo not given)	15	-9	-7	1	9
CCN1CCN(C(=O)c2ccc3c(c2)S(=O)(=O)c2ccccc2C3=O)CC1	-15	0	5	6	60*
COc1cc(/C=N/NC(=O)c2nnn(-c3nonc3N)c2C(C)C)ccc1O	10	-15	-1	17	-2
CSCCC(NS(=O)(=O)c1ccc(Cl)cc1)C(=O)OCc1c(Cl)cccc1Cl (stereo not given)	-10	-8	42	1	66*
Cc1cc(=O)[nH]c(SCC(=O)O)c1C#N	-3	-3	-5	8	1
Cc1ccc2nc(SCC(=O)NC3CCCc4ccccc43)[nH]c2c1 (stereo not given)	-33	12	-5	-1	73*
O=c1oc2c3c(nn2c2ccccc12)CCCC3	-9	31	-1	4	67*
CC(=O)Nc1cc(-c2ccncc2)cn2c(-c3ccccc3)cnc12	/	/	1	-2	/
CC1CCC(NC(=O)C2CCC(CNS(=O)(=O)c3ccc4c(c3)C(C)(C)C(=O)N4C)CC2)CC1 (stereo not given)	/	/	3	0	/
O=C(CC(=O)NCCc1ccccc1)NCCc1ccccc1	-15	-12	4	34	18
COc1ccc(CCN2CCC(CN3C(=S)NC[C@@H]3Cc3ccccc3)CC2)cc1OC	/	/	-2	1	/
COc1cccc(C(=O)COc2cccc(NC(=O)c3cccc([N+](=O)[O-])c3)c2)c1	13	26	68*	17	40
